ChEMBL document CHEMBL1157836, “Dibenzocyclooctadiene lignans from Schisandra wilsoniana and their anti-HIV-1 activities” (J Nat Prod, 2010)
In brackets after ≈: the same amount, converted by molar mass.

Key:
[1] = Therapeutic index, ratio of CC50 for C8166 cells to EC50 for HIV1; format: cell-based; conditions: human, read-out: TI
Method in brief: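 TI was calculated as CC50 over EC50. CC50 came from the MTT assay on C8166 cells; EC50 came from HIV-1 cytopathic-effect inhibition in C8166 cells, run in parallel.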

[2] = tested on: Human immunodeficiency virus 1; assay: Antiviral activity against HIV1 infected in human C8166 cells assessed as inhibition of virus-induced cytopathic effect; format: functional, organism-based; conditions: Human immunodeficiency virus 1, C8166
Method in brief: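 HIV-1 cytopathic-effect inhibition assay in C8166 cells, giving EC50. AZT served as the positive control. Cytotoxicity was determined in parallel.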

[3] = Cytotoxicity against human C8166 cells by MTT assay; format: cell-based
Method in brief: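 C8166 cells were tested by MTT assay alongside the anti-HIV-1 determination, giving CC50. AZT served as the positive control.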

| EC50 [2] [µg/mL] | Compound | selectivity ratio [1] | CC50 [3] [µg/mL] |
| --- | --- | --- | --- |
| 2.1 (≈ 4.13 µM) | COc1c(O)cc2c(c1OC)-c1c(cc(O)c(OC)c1OC)[C@H](OC(=O)c1ccccc1)[C@@H](C)[C@@H](C)C2 | 6.7 | 14.2 (≈ 27.9 µM) |
| 1.9 (≈ 4.13 µM) | CCO[C@H]1c2cc(OC)c(OC)c(OC)c2-c2c(cc(OC)c(OC)c2OC)C[C@H](C)[C@@H]1C [MARLIGNAN J] | 9.3 | 17.2 (≈ 37.3 µM) |
| 5 (≈ 13.4 µM) | COc1cc2c(c(O)c1O)-c1c(cc(OC)c(OC)c1O)C[C@@H](C)[C@@H](C)C2 [MARLIGNAN C] | 13.2 | 65.6 (≈ 175 µM) |
| 5.1 (≈ 13.6 µM) | COc1cc2c(c(O)c1OC)-c1c(cc(O)c(OC)c1O)C[C@@H](C)[C@@H](C)C2 [MARLIGNAN B] | 8.4 | 43.4 (≈ 116 µM) |
| 2.6 (≈ 6.46 µM) | COc1c(O)cc2c(c1OC)-c1c(cc(O)c(OC)c1OC)C(=O)[C@@H](C)[C@@H](C)C2 [MARLIGNAN H] | 17.6 | 46.5 (≈ 116 µM) |
| 2.5 (≈ 6.18 µM) | COc1c(O)cc2c(c1OC)-c1c(cc(O)c(OC)c1OC)[C@H](O)[C@@H](C)[C@@H](C)C2 [MARLIGNAN D] | 5.7 | 14.2 (≈ 35.1 µM) |
| 1.4 (≈ 3.46 µM) | COc1c(O)cc2c(c1OC)-c1c(cc(O)c(OC)c1OC)C[C@](C)(O)[C@@H](C)C2 [MARLIGNAN L] | 16.4 | 22.6 (≈ 55.9 µM) |
| 1.6 (≈ 3.58 µM) | COc1c(O)cc2c(c1OC)-c1c(cc(O)c(OC)c1OC)[C@H](OC(C)=O)[C@@H](C)[C@@H](C)C2 [MARLIGNAN E] | 8.7 | 13.7 (≈ 30.7 µM) |
| 1.4 (≈ 3.35 µM) | COc1c(O)cc2c(c1OC)-c1c(cc(O)c(OC)c1OC)[C@H](OC)[C@@H](C)[C@@H](C)C2 [MARLIGNAN F] | 15.6 | 21.4 (≈ 51.1 µM) |
| 2.6 (≈ 6.94 µM) | COc1c(O)cc2c(c1O)-c1c(cc(O)c(OC)c1OC)C[C@@H](C)[C@@H](C)C2 [MARLIGNAN A] | 6 | 15.8 (≈ 42.2 µM) |
| 2.9 (≈ 6.11 µM) | COc1cc2c(c(OC)c1OC)-c1c(cc(OC)c(OC)c1OC)[C@H](OC(C)=O)[C@@H](C)[C@@H](C)C2 [MARLIGNAN I] | 4.6 | 13.5 (≈ 28.4 µM) |
| 1.9 (≈ 4.7 µM) | COc1cc2c(c(OC)c1OC)-c1c(cc(O)c(OC)c1O)C[C@H](C)[C@@](C)(O)C2 [MARLIGNAN K] | 7.7 | 14.8 (≈ 36.6 µM) |
